This is an account of results in ChEMBL document CHEMBL4414577, “Discovery of Pyrrolo[2,3-b]pyridine (1,7-Dideazapurine) Nucleoside Analogues as Anti-Trypanosoma cruzi Agents” (J Med Chem, 2019).

In series [1] the test system is Trypanosoma cruzi. The series is described as follows: Antitrypanosomal activity against Trypanosoma cruzi Tulahuen CL2 amastigotes infected in human MRC5 SV2 cells incubated for 7 days by chlorophenol red beta-D-galactopyranoside substrate based spectrophotometric assay. Format: functional, organism-based. Conditions: Tulahuen CL2, MRC-5 SV2, 168 h. The method, boiled down:
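Intracellular amastigotes of β-galactosidase-expressing Tulahuen strain grown in MRC-5 fibroblast host cells. EC50 in μM given as mean and SEM of two or three independent experiments; some values come from a single determination.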

Series [2] in a line: Drug metabolism in mouse liver microsomes assessed as CYP450-mediated metabolism by measuring parent compound remaining at 5 uM incubated for 60 mins in presence of NADPH by UPLC-MS analysis. Format: ADME. Conditions: read-out: Stability.
A short description of series [3]: Drug metabolism in dog liver microsomes assessed as UGT-mediated metabolism by measuring compound remaining at 5 uM incubated for 60 mins in presence of UDPGA by UPLC-MS analysis. Format: ADME, Canis lupus familiaris. Conditions: read-out: Stability. The method, boiled down: (§1)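 Compound incubated with male mouse, rat, dog or pooled human S9 fractions, with NADPH (phase I) or […], sampled at 0, 15, 30 and 60 min. Read-out is percent parent remaining. Two independent experiments of two biological replicates; diclofenac and fluconazole used as assay controls.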

The target of another series is Cytochrome P450 (Homo sapiens, UniProt P04798+P05177+P05181+P08684+P10632+P10635+P11509+P11712+P13584+P20813+P20815+P20853+P24462+P24903+P33260+P33261+P51589+P78329+P98187+Q02928+Q08477+Q16678+Q16696+Q5TCH4+Q6VVX0+Q7Z449+Q8TAV3+Q96SQ9+Q9HB55). The experiment in a line: Drug metabolism in human liver S9 fraction assessed as CYP450-mediated metabolism by measuring parent compound remaining at 5 uM incubated for 60 mins in presence of NADPH by UPLC-MS analysis. The class given is ADME, subcellular. The settings on record: read-out: Stability. The method, boiled down: as §1

In series [4] the test system is Trypanosoma cruzi. The series is described as follows: In vivo antitrypanosomal activity against Trypanosoma cruzi Y trypomastigotes infected in Swiss mouse assessed as mouse survival at 25 mg/kg, po administered twice daily via gavage for 5 days starting from 5 days post-infection and measured daily up to 40 days post-infection. The class given is functional, organism-based. The method, boiled down:
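Male Swiss Webster mice (18-20 g, 4-5 weeks) infected i.p. with 10⁴ Y-strain bloodstream trypomastigotes; six per group. Oral gavage from 5 dpi for 5 consecutive days: test compound at 25 mg/kg b.i.d. (2.0 mg/mL in 10% EtOH, 0.1 M citrate pH 3.02), benznidazole at 100 mg/kg s.i.d. Parasites counted in 5 μL tail blood to 30 dpi; mortality followed daily to 40 dpi.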

A short description of series [5]: Toxicity in Swiss Webster mouse infected with Trypanosoma cruzi Y trypomastigotes assessed as appearance of clinical symptoms at 25 mg/kg, po administered twice daily via gavage for 5 days starting from 5 days post-infection and measured daily up to 40 days post-infection. The class given is organism-based. Conditions: in vivo. The method, boiled down: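 Male Swiss Webster mice were infected i.p. with 10⁴ Y-strain trypomastigotes and treated by oral gavage for 5 days from 5 dpi. Regimens were 25 mg/kg b.i.d. (10% EtOH/citrate vehicle) or benznidazole 100 mg/kg s.i.d. Body weight and visual clinical signs were monitored, with daily mortality checks up to 40 dpi. There were six mice per group.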

For series [6], the system named is Trypanosoma cruzi. The experiment in a line: In vivo antitrypanosomal activity against Trypanosoma cruzi Y trypomastigotes infected in Swiss mouse assessed as reduction in parasitemia at 25 mg/kg, po administered twice daily for 5 days with 2 days interval for 3 cycles and measured 9 days post-infection by light microscopy relative to control. The class given is functional. The arrangement: scale not given: the % may be the effect or the level left. The method, boiled down: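 Male Swiss Webster mice infected i.p. with 10⁴ Y-strain bloodstream trypomastigotes; six per group. Oral gavage from 5 dpi for 15 days (three 5-day rounds, 2 days off): test compound 25 mg/kg b.i.d., benznidazole 100 mg/kg s.i.d. Parasites counted in 5 μL tail blood to 30 dpi; mortality followed to 53 dpi.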

Active and inactive are the calls of the source. The calls are words filed in the database; no cut-off is given here.

Regarding `Nc1ccnc2c1c(I)cn2[C@@H]1O[C@H](CO)[C@@H](O)[C@H]1O`, the EC50 with Trypanosoma cruzi [1] worked out at 40 nM. For the same compound, the remaining at 1 h, 5 µM in series [2] stood at 94%; in series [3], 84%; on Cytochrome P450, 92%. The outcome with Trypanosoma cruzi [4] was Active. The Activity result in series [5] is “Non-Toxic”; in the series with Trypanosoma cruzi [6], 100%.
